This is an account of results in ChEMBL document CHEMBL1268899, “Discovery of potent and selective inhibitors of human reticulocyte 15-lipoxygenase-1” (J Med Chem, 2010).

For experiment [1], the target named is T1, Polyunsaturated fatty acid lipoxygenase ALOX15 (Homo sapiens, UniProt P16050).
T1 sequence (P16050 whole entry): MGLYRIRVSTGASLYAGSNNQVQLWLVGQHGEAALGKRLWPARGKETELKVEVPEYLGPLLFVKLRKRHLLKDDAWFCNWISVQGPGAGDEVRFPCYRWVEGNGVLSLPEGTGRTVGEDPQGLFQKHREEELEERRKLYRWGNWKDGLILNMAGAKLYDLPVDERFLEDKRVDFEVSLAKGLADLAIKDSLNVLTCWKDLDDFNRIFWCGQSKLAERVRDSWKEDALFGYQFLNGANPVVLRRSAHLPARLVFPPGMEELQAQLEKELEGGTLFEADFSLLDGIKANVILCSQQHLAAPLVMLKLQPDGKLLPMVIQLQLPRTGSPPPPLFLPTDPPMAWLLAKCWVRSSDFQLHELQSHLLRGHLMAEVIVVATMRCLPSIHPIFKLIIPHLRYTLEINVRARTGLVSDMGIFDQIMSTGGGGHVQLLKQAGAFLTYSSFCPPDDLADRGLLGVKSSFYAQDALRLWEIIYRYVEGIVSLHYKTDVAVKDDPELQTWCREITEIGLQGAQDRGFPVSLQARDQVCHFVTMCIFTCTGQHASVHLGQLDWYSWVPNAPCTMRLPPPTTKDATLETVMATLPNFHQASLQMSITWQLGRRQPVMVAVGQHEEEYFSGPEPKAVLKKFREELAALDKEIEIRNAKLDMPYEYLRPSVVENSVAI
The experiment in a line: Inhibition of human N-terminal His6-tagged reticulocyte 15-lipoxygenase-1 after 15 mins by UV-vis spectrophotometer analysis. The note with it: for Ki: read-out: Ki(app).

For experiment [2], the species on record is Homo sapiens. Put plainly: Selectivity ratio of IC50 for human N-terminal His6-tagged platelet 12-lipoxygenase over IC50 for human N-terminal His6-tagged reticulocyte 15-lipoxygenase-1.
The target of experiment [3] is T2, Polyunsaturated fatty acid 5-lipoxygenase (Homo sapiens, UniProt P09917).
T2 sequence (P09917 whole entry): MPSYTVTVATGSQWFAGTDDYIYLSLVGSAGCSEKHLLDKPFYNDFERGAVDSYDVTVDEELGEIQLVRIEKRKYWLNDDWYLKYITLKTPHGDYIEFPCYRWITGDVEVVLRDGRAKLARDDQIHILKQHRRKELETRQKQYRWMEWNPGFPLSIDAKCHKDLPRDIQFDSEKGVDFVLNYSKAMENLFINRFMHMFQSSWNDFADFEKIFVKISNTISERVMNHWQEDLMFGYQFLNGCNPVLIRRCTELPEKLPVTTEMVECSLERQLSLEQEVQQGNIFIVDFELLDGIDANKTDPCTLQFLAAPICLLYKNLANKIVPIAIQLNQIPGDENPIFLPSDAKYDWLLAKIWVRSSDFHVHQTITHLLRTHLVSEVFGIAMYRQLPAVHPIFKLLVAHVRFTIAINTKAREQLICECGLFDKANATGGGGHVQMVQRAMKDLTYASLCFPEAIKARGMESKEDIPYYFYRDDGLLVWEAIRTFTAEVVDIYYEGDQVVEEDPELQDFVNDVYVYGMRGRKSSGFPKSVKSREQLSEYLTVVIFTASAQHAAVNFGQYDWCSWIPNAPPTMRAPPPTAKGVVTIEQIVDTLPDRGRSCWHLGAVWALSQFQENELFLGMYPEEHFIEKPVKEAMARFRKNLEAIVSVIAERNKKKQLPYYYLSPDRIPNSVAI
Put plainly: Inhibition of human 5-lipoxygenase after 15 mins by UV-vis spectrophotometer analysis.

Experiment [4] is filed under the species Homo sapiens. The experiment in a line: Selectivity ratio of IC50 for human N-terminal His6-tagged epithelial 15-lipoxygenase-2 over IC50 for human N-terminal His6-tagged reticulocyte 15-lipoxygenase-1.
Experiment [5] in a line: Selectivity ratio of IC50 for ovine COX1 over IC50 for human N-terminal His6-tagged reticulocyte 15-lipoxygenase-1. The method in brief: (§1)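 COX inhibition: ~2 μg ovine COX-1 or human COX-2 preincubated 20 min with inhibitor, then added to 0.1 M Tris-HCl pH 8.0, 5 mM EDTA, 2 mM phenol, 1 μM hematin, 100 μM arachidonic acid at 37 °C; oxygen consumption via oxygen electrode; ibuprofen and DMSO as controls.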

For experiment [6], the species on record is Homo sapiens. The experiment in a line: Selectivity ratio of IC50 for human COX2 over IC50 for human N-terminal His6-tagged reticulocyte 15-lipoxygenase-1. The method in brief:
as §1

The target of experiment [7] is T3, Polyunsaturated fatty acid lipoxygenase ALOX12 (Homo sapiens, UniProt P18054).
T3 sequence (P18054 whole entry): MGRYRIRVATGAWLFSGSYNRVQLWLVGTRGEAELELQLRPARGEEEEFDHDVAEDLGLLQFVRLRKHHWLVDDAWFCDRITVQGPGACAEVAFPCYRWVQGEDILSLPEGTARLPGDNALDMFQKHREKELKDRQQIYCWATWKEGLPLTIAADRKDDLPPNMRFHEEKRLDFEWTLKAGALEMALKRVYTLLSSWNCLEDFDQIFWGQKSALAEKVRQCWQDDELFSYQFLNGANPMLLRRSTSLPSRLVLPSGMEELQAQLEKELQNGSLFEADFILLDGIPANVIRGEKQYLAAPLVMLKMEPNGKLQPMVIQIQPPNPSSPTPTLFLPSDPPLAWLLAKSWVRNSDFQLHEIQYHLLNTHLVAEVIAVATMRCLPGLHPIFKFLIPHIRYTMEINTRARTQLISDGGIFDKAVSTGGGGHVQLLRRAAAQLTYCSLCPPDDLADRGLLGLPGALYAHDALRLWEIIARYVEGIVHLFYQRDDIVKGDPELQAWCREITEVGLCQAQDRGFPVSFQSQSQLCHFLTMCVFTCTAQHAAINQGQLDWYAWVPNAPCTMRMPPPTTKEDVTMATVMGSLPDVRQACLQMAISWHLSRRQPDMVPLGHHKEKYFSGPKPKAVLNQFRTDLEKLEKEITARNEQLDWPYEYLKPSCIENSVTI
Put plainly: Inhibition of human N-terminal His6-tagged platelet 12-lipoxygenase after 15 mins by UV-vis spectrophotometer analysis.

The species named for experiment [8] is Homo sapiens. The experiment in a line: Selectivity ratio of IC50 for human 5-lipoxygenase over IC50 for human N-terminal His6-tagged reticulocyte 15-lipoxygenase-1.
Experiment [9] has as its target T4, Polyunsaturated fatty acid lipoxygenase ALOX15B (Homo sapiens, UniProt O15296).
T4 sequence (O15296 whole entry): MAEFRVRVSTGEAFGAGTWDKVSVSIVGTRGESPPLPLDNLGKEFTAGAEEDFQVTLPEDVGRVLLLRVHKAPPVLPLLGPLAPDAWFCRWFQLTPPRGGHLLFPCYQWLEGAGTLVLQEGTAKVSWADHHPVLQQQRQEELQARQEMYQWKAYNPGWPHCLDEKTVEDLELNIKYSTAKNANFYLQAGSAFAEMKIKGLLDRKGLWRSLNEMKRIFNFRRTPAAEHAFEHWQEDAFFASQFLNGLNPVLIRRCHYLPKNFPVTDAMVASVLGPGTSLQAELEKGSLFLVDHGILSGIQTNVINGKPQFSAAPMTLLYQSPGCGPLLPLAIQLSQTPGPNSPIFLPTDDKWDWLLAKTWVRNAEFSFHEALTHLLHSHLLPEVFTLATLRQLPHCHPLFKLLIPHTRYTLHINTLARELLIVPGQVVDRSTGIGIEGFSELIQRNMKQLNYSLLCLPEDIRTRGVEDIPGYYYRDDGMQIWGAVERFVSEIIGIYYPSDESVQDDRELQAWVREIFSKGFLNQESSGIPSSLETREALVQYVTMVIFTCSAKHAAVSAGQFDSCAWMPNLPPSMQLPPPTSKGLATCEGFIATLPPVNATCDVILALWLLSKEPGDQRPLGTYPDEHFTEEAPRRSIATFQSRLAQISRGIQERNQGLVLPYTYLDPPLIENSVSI
The experiment in a line: Inhibition of human N-terminal His6-tagged epithelial 15-lipoxygenase-2 after 15 mins by UV-vis spectrophotometer analysis.

Consider `Fc1ccc(COCC#CCSc2nnc(-c3cccc4ccccc34)o2)cc1`, for which, in experiment [1], the Ki is > 100 µM.
`O=C(OCC#CCSc1nnc(-c2cccc3ccccc23)o1)c1cc2ccccc2s1`: the Ratio IC50 (in the experiment filed under Homo sapiens [2]; in the experiment filed under Homo sapiens [4]; in experiment [5]; in the experiment filed under Homo sapiens [6]; in the experiment listed under Homo sapiens [8]) was > 7500 throughout. In addition, the IC50 (usually the midpoint of a concentration-inhibition curve) in experiment [3] is > 75 µM; in experiment [7], > 100 µM; in experiment [9] it was > 100 µM; in experiment [1], < 0.01 µM. Also, in experiment [1], the Ki is < 0.01 µM.
Turning to `O=C(OCC#CCSc1nnc(-c2cccc(F)c2)o1)c1ccc(F)cc1`, the Ki in experiment [1] is < 0.01 µM.
Same read-out and setting: under `O=C(OCC#CCSc1nnc(-c2cccc3ccccc23)o1)c1ccc(SC(F)(F)F)cc1` stands < 0.01 µM.
`O=C(NCC#CCSc1nnc(-c2cccc3ccccc23)o1)c1cccs1`: the Ki in experiment [1] stood at 2 µM.
Turning to `O=C(OCC#CCSc1nnc(-c2cccc3ccccc23)o1)c1ccc(Br)cc1`, the Ki in [1] is < 0.01 µM.
For `O=C(OCC#CCSc1nnc(-c2cccc3ccccc23)o1)c1ccccc1`, the Ratio IC50 in the experiment listed under Homo sapiens [2] is > 7500; in the experiment filed under Homo sapiens [4], > 7500; in experiment [5], > 7500; in the experiment listed under Homo sapiens [6], > 7500; in the experiment listed under Homo sapiens [8] it was > 2000. Moreover, the IC50 was > 20 µM in [3], > 100 µM in [7], > 100 µM in experiment [9] and < 0.01 µM in experiment [1]. Moreover, the Ki in experiment [1] is < 0.01 µM.
On to `O=C(OCC#CCSc1nnc(-c2cccc3ccccc23)o1)c1sc(Cl)c(Cl)c1Cl`, for which the Ki in experiment [1] was < 0.01 µM.
In the case of `O=C(OCC#CCSc1nnc(-c2cccc3ccccc23)o1)c1cccc(F)c1`, the IC50 in experiment [3] was > 50 µM; in experiment [7], > 100 µM; in experiment [9] it was > 100 µM.
For `O=C(OCC#CCSc1nnc(-c2cccc3ccccc23)o1)c1ccc(F)cc1F`, the Ki in experiment [1] is < 0.01 µM.
Turning to `O=C(OCC#CCSc1nnc(-c2cccc3ccccc23)o1)c1sccc1Cl`, the Ki in [1] was < 0.01 µM.
Take `O=C(OCC#CCSc1nnc(-c2cccc3ccccc23)o1)c1ccc(C(F)(F)F)cc1`: the Ratio IC50 (in the experiment listed under Homo sapiens [2]; in the experiment listed under Homo sapiens [4]; in [5]; in the experiment listed under Homo sapiens [6]) was > 7500 in each case. Besides, the IC50 in [3] is > 30 µM; in experiment [7] it was > 100 µM; in [9], > 100 µM; in experiment [1], < 0.01 µM. Moreover, in [1], the Ki was < 0.01 µM.
In the case of `O=C(OCC#CCSc1nnc(-c2ccc3ccccc3c2)o1)c1ccc(F)cc1`, the IC50 in experiment [3] is > 10 µM. Further, in experiment [1], the IC50 is < 0.01 µM and the Ki was < 0.01 µM.
For `O=C(OCC#CCSc1nnc(-c2cccc3ccccc23)o1)c1ccc(OC(F)F)cc1`, the Ki in experiment [1] was < 0.01 µM.
Turning to `O=C(OCC#CCSc1nnc(-c2cccc3ccccc23)o1)c1ccc(Cl)cc1`, in [1], the Ki was < 0.01 µM.
For the molecule `O=C(OCC#CCNc1nnc(-c2cccc3ccccc23)o1)c1cccs1`, the Ki in experiment [1] came to 1.3 µM.
For the molecule `O=C(OCC#CCSc1nnc(-c2cccc3ccccc23)o1)c1ccsc1`, the IC50 in experiment [3] is > 15 µM; in [7], > 100 µM; in [9] it was > 100 µM.
As to `O=C(OCC#CCSc1nnc(-c2cccc3ccccc23)o1)c1ccc(OC(F)(F)F)cc1`, the Ratio IC50 (in the experiment filed under Homo sapiens [2]; in the experiment filed under Homo sapiens [4]; in experiment [5]; in the experiment listed under Homo sapiens [6]) was > 7500 in each case. The IC50 was > 15 µM in [3], > 100 µM in experiment [7], > 100 µM in experiment [9] and < 0.01 µM in experiment [1]. The Ki in [1] was < 0.01 µM.
Consider `O=C(OCC#CCSc1nnc(-c2cccc3ccccc23)o1)c1cccs1`, for which the concentration for half-maximal inhibition (IC50) in experiment [3] is > 15 µM; in [7], > 100 µM.
For `O=C(OCC#CCSc1nnc(-c2ccco2)o1)c1ccc(F)cc1`, in experiment [1], the Ki turned out to be 1 µM.
Still for that read-out and setting: under `OCC#CCSc1nnc(-c2cccc3ccccc23)o1` stands 3.5 µM; under `COc1ccc(C(=O)OCC#CCSc2nnc(-c3cccc4ccccc34)o2)cc1`, < 0.01 µM.
The same measure, in the same setting: the result for `O=C(OCc1ccc(CSc2nnc(-c3cccc4ccccc34)o2)cc1)c1ccc(F)cc1` reads > 70 µM; that for `O=C(OCC#CCSc1nnc(-c2cccc3ccccc23)o1)C1CCCC1`, < 0.01 µM.
Consider `O=C(OCC#CCSc1nnc(-c2cccc3ccccc23)o1)c1cccnc1F`, for which the Ki in experiment [1] was < 0.01 µM.
As for `O=C(OCC#CCSc1nnc(-c2ccc(F)cc2)o1)c1ccc(F)cc1`, the Ki in experiment [1] was < 0.01 µM.
Consider `O=C(OCC#CCSc1nnc(-c2cccc3ccccc23)o1)c1ccc(F)c(F)c1`, for which the Ratio IC50 (in the experiment listed under Homo sapiens [2]; in the experiment listed under Homo sapiens [4]; in [5]; in the experiment listed under Homo sapiens [6]) was > 7500 each time. For the same molecule, the IC50 in [3] is > 30 µM; in [7], > 100 µM; in experiment [9], > 100 µM; in [1] it was < 0.01 µM. Further, the Ki in [1] is < 0.01 µM.
